Most compounds without a hit are left out; they make up all but 1.9% or so of the library.
CFTR F508del cor – CFTR F508del correction in bronchial cells; activity (quench increase), % at 7.58 µM; CFBE cells, YFP halide quenching; stimulated with forskolin plus potentiator P3; % fluorescence drop versus neutral controls; actives 0.36% (n = 350,000); AID 720511;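 active = mean added fluorescence quench of at least 8% versus neutral control, with both replicates also reaching 8%; inconclusive = only one of the mean or replicate conditions met; inactive = mean below 8% and not both replicates reaching 8%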;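 note: cells transiently co-express mutant CFTR-F508del with the halide-sensitive YFP; corrector assay measuring rescue of mutant channel to the surface after 24 h compound exposure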
FN deposition inh – fibronectin deposition inhibition; AH1F fibroblasts, Alexa488-fibronectin deposition fluorescence, overnight; inhibition, % at 12.6 µM; actives 0.086% (n = 350,000); AID 743247;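 active = mean inhibition across replicates of 30% or more, regardless of how many single replicates reach that level; inconclusive = mean under 30% yet at least half of replicates reach 30%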;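 note: positive control wells lacked labelled fibronectin entirely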
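material = AH1F fibroblast monolayer depositing Alexa488-labelled fibronectin into matrix | amount = 10000 AH1F cells/well | buffer or medium = DMEM plus 2% serum, read in PBS | incubation = 1 h cell adhesion before compound, then overnight fibronectin incubation | detection = fluorescence at 485 nm excitation, 525 nm emission | evaluation = percent inhibition as loss of matrix-bound fibronectin fluorescence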
Cneo AK release – Cryptococcus neoformans lysis via adenylate kinase release. C. neoformans lysis, adenylate kinase release luminescence, 4 h; normalised: neutral wells 0, clomiphene wells 100. lysis activity, % at 15 µM. actives 0.2% (n = 360,000);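 active = mean lysis activity across replicates of at least 80%, whatever share of replicates individually reach that level; inactive = mean lysis activity below 80%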
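Material – log-phase Cryptococcus neoformans yeast cells · Input – 5 × 10^6 yeast cells/mL · Medium – fresh YPD growth medium · Doses – single compound concentration per well · Timing – static 4 h at 37 °C with compound, 1 h detection · Detection – adenylate kinase release luminescence · Read-out – signal increase indicating cell lysis · Control set – Clomiphene as positive lysis control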
DENV2 CPE rescue – DENV2-induced cell death inhibition. DENV2-infected cells, cytopathic effect rescue, plate reader. actives 1.7% (n = 350,000). AID 651640. CPE inhibition, % at 9.99 µM; in the data active = CPE inhibition above about 20%, passing the limit was not always enough; inconclusive = no clear call, values can overlap the other calls; tested in BHK-21 cells;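 note: 0% = median of neutral control wells and 100% = median of positive control wells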
XiGFP reactiv – reactivates the inactive X chromosome in mouse fibroblasts | AID 743238 | activation, % at 7.58 µM | XiGFP mouse fibroblasts, % GFP-positive cells imaging, 3 d; cells co-treated with 5-aza-dC sensitizer; scaled so ellipticine positive control = 100% | actives 0.055% (n = 360,000);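 active = mean normalized replicate activation at least 10% and every replicate at or above 10%; inconclusive = only one of the two criteria met; inactive = mean below 10% and not all replicates reach 10%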;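 note: 0% = median of on-plate neutral control wells and 100% = ellipticine 6 µM median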
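Assay system – SV40-immortalized XiGFP fibroblast cells, line 68-5-11 · Buffer or medium – DMEM supplemented with 5-aza-dC as sensitizing agent · Dosing – one concentration, pinned · Benchmarks – positive control ellipticine, 6 µM final · Times – 3 days compound exposure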
PGC1a acetyl inh – PGC1a acetylation modulation, inhibitor mode; U2OS PGC1a acetylation, AlphaScreen anti-acetyl-lysine; with virally co-expressed GCN5 acetyltransferase; AID 651687; inhibition, % at 15.6 µM; actives 0.17% (n = 350,000);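 active = every replicate shows inhibition of at least 40%; inconclusive = mean inhibition at least 40% but some replicate below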;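 note: 0% = neutral control wells and 100% = positive control wells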
Active calls of the source: *; ? = inconclusive; . = no result shown.

SMILES	CFTR F508del cor	FN deposition inh	Cneo AK release	DENV2 CPE rescue	XiGFP reactiv	PGC1a acetyl inh
C[C@@H](NC(=O)C[C@H]1C=C[C@H](NC(=O)Nc2ccc3c(c2)OCO3)[C@H](CO)O1)c1ccccc1	-2	0	-15	4	0	-5
Cc1cc(C)c2nc(C)cc(Nc3ccc(C(=O)NCCO)cc3)c2c1	0	6	2	-3	0	12
O=C(C[C@@H]1CC[C@H]2[C@@H](COC[C@H](O)CN2C(=O)Nc2ccc(F)cc2)O1)NCCCN1CCOCC1	-1	-8	0	-3	0	-10
CC(C)CC#Cc1cnc2c(c1)C(=O)N([C@H](C)CO)C[C@@H](C)[C@@H](CN(C)C(=O)c1ccc(F)cc1)O2	-2	-11	1	21*	-1	30
Cc1cc(C(=O)Nc2cccc3c2O[C@@H](CN(C)S(=O)(=O)c2ccccc2)[C@@H](C)CN([C@@H](C)CO)C3=O)n(C)n1	7	.	104*	-9	-1	5
CNC[C@@H]1OCCCC[C@H](C)Oc2ccc(NS(=O)(=O)c3ccc(C)cc3)cc2C(=O)N([C@H](C)CO)C[C@@H]1C	1	-1	47	15	0	3
Cc1ccc(C)c(N2CCN(C(=O)c3ccc(Cl)c(NC4=NC5CS(=O)(=O)CC5S4)c3)CC2)c1 (configuration not stated)	-1	9	-3	28*	0	9
C[C@H]1CCCCO[C@H](CN(C)C(=O)Nc2cccc3ccccc23)[C@@H](C)CN([C@@H](C)CO)C(=O)c2cc(NS(=O)(=O)c3ccc(F)cc3)ccc2O1	-3	-1	3	26*	0	-4
COc1ccc(NC(=O)Nc2ccc3c(c2)C(=O)N([C@@H](C)CO)C[C@H](C)[C@@H](CN(C)C(=O)Cc2ccccc2)OCCCC[C@@H](C)O3)cc1	-4	.	1	-5	0	-8
COC(=O)c1cn(C(=O)c2ccc(OC)c(OC)c2)c2ccccc12	3	4	-1	26*	0	.
CC(=O)c1sc(NC(=O)C2(F)C(F)(F)C(F)(F)C(F)(F)C(F)(F)C2(F)F)nc1C	0	.	136*	4	.	2
O=C(N[C@@H]1CC[C@H](CCNC(=O)C2CCOCC2)O[C@@H]1CO)c1ccccn1	1	-6	6	10	0	-1
CC(C)Oc1ccccc1OC1(C)CCN(Cc2ccc(OC(F)(F)F)cc2)C1 (configuration not stated)	-1	-11	1	42*	0	.
CCC(=O)NC(c1cccs1)c1cc([N+](=O)[O-])c2cccnc2c1O (configuration not stated)	3	11	2	-11	0	9
C[C@H]1CN([C@@H](C)CO)C(=O)c2cccc(NC(=O)c3cnccn3)c2O[C@@H]1CN(C)Cc1ccc2c(c1)OCO2	-4	.	56	24*	0	21
CC(=O)NC(c1ccc(C(C)C)cc1)c1ccc2cccnc2c1O (configuration not stated)	8.9*	13	1	1	0	.
O=C(CN(Cc1ccccc1)S(=O)(=O)c1ccc(F)cc1)NCc1cccnc1	9.0*	-5	0	5	0	.
C[C@@H]1CCCCO[C@@H](CN(C)S(=O)(=O)c2ccc(F)cc2)[C@@H](C)CN([C@@H](C)CO)C(=O)c2cc(NS(=O)(=O)c3ccc(F)cc3)ccc2O1	3	-9	104*	-7	0	-4
C[C@H]1CN([C@@H](C)CO)C(=O)c2c(c3ccccc3n2C)-c2ccccc2CO[C@@H]1CN(C)C(=O)Nc1ccc(F)cc1	-2	-4	-1	1	0	-10
COc1ccc(-c2ccc3c(c2)[C@@H]2[C@@H](CCN2S(=O)(=O)c2ccccc2F)[C@@H](CO)N3C)cc1	-2	-1	-14	-1	0	1
Cc1ccc(S(=O)(=O)N2CCCC2)cc1C(=O)O	.	-2	1	.	.	59*
CCCCCCCCN1C(=O)[C@H](CC(=O)NCc2cccs2)C[C@@]2(C(=O)OCC)CCCC=C12	-1	5	.	0	0	.
CC(=O)NC(c1cccs1)c1cc([N+](=O)[O-])c2cccnc2c1O (configuration not stated)	-1	5	.	87*	0	.
CCC(=O)Nc1ccc2c(c1)C(=O)N(C)C[C@H](OC)[C@@H](C)CN(C(=O)Cc1ccccn1)[C@H](C)CO2	-1	4	0	5	0	1
COc1ccc(NC(=O)N(C)C[C@@H]2OCCCC[C@@H](C)Oc3ccc(NC(=O)Nc4c(C)noc4C)cc3C(=O)N([C@H](C)CO)C[C@H]2C)cc1	-1	.	-4	0	-1	-11
SMILES	CFTR F508del cor	FN deposition inh	Cneo AK release	DENV2 CPE rescue	XiGFP reactiv	PGC1a acetyl inh
O=C(NCC[C@H]1CC[C@@H](NS(=O)(=O)c2ccc(Cl)cc2)[C@@H](CO)O1)c1ccccc1F	0	.	-4	?	0	6
COc1ccc(CN2[C@H](CO)[C@H]3c4ccccc4NC[C@H]32)cc1	7	4	-1	10	0	11
O=C(C1CC1)N1CC(=O)N2[C@@H](CO)[C@@H](c3ccc(C#Cc4cccc(F)c4)cc3)[C@@H]2C1	7	-4	.	-2	0	17
O=C(NCC[C@@H]1CC[C@@H](NS(=O)(=O)c2cccc(F)c2)[C@@H](CO)O1)C1CCCC1	-1	4	-3	-5	0	6
C[C@@H]1CN([C@@H](C)CO)C(=O)Cc2cc(NC(=O)Cn3cnnn3)ccc2O[C@@H]1CN(C)Cc1ccc(Oc2ccccc2)cc1	-2	-2	56	2	-1	-4
CC(C)C#Cc1cnc2c(c1)C(=O)N([C@@H](C)CO)C[C@@H](C)[C@H](CN(C)Cc1ccc3c(c1)OCO3)O2	.	.	-2	2	1	-36
O=S(=O)(c1ccccc1F)N1CC[C@@H]2[C@H](CO)Nc3ccc(-c4ccc(F)cc4)cc3[C@@H]21	0	8	-4	-8	0	-23
CCS(=O)(=O)NCC[C@@H]1CC[C@@H](NS(=O)(=O)c2ccccc2C)[C@H](CO)O1	0	-13	3	50*	0	5
O=c1[nH]c2nc(Cl)nc(Cl)c2[nH]1	2	-4	0	1	1	74*
CCCN1[C@H](C(=O)OC)[C@@H](CO)[C@@H]2Cn3c(ccc(-c4ccncc4)c3=O)[C@@H]21	-1	.	.	18	0	2
CCOC(=O)c1cc(-c2ccccc2)nn1Cc1cc(C)no1	2	2	-5	4	1	-20
